# ASAP1 inh: inhibitors of human ASAP1 ArfGAP activity, primary screen, biochemical, fluorescence polarization; Arf-GAP with SH3 domain, ANK repeat and PH domain-containing protein 1 (Homo sapiens), …; ASAP1-stimulated ARF1 GTP hydrolysis, GDP FP detection; inhibition, % at 16.5 µM; 360,000 tested, 0.19% active; in the data active = inhibition above about 25%;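 note: 0% = vehicle with enzyme and substrate and 100% = no enzyme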
# ARFGAP1 inh: inhibitors of rat ARFGAP1 GAP activity, primary screen, biochemical, fluorescence polarization, GDP tracer; Arfgap1-stimulated ARF1 GTP hydrolysis, GDP FP detection; AID 651572, 2012; inhibition, % at 16.5 µM; ADP-ribosylation factor GTPase-activating protein 1 (Rattus norvegicus), Q62848; 360,000 tested, 0.26% active;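 active = inhibition above a per-plate limit, mean inhibition of low control wells plus 3 SD, cut at about 25% in these data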;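 note: 0% = DMSO wells with enzyme and 100% = wells lacking Arfgap1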
# Target sequence (Q62848 1-136 limits assumed): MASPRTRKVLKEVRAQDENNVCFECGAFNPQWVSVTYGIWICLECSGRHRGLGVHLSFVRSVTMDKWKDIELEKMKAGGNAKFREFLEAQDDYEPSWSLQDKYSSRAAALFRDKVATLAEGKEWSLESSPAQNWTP
#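 Repeats: one replicate per compound; assay system: rat Arfgap1 catalytic domain, aa 1-136; times: enzyme reaction 120 min at 25 °C after 20 min preincubation; detection: FP of antibody-bound GDP Alexa 633 tracer, ex 620/em 688 nm; benchmarks: high control wells lacking Arfgap1, low control full reaction with DMSO; reagent: human ARF1(Δ1-17)-GTP substrate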
# TDP2 inh: human TDP2 enzyme inhibitors, primary screen, biochemical, epi absorbance, recombinant enzyme; AID 720702, 2013; Tyrosyl-DNA phosphodiesterase 2 (Homo sapiens), O95551; inhibition, % at 12.8 µM; 370,000 tested, 0.34% active; T5PNP hydrolysis, p-nitrophenol absorbance 415 nm;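 active = inhibition above the mean of all tested compounds plus 3 SD, set per campaign, cut at about 25% in these data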;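 note: 0% = DMSO with enzyme and 100% = buffer with substrate but no TDP2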
#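 System – recombinant human TDP2 · Quantity – TDP2 enzyme at 120 nM final · Doses – single concentration, 12.8 µM nominal, with 1% DMSO · Incubation – 2 h at 37 °C · Measured by – epi absorbance of p-nitrophenol freed from T5PNP by hydrolysis · Read-out – % inhibition relative to enzyme-containing and enzyme-free wells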
# LEDGF integ inh: blockers of LEDGF/p75-dependent integrase strand transfer – biochemical, TR-FRET, high throughput, primary screen; HIV-1 integrase (with human LEDGF/p75); TR-FRET IN-LEDGF/p75 DNA integration, Eu/Cy5; inhibition, % at 3.7 µM; 370,000 tested, 0.64% active;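 active = inhibition above the screen-wide mean plus 3 SD, cut at about 13% in these data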;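 note: signal is the Cy5 over europium emission ratio at 671 and 618 nm; 0% = plate median of compound wells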
# CASP6 VEID inh: human caspase-6 inhibitors, primary screen, biochemical, VEID-R110 fluorescence, single point, set 2. P55212. purified caspase-6, Z-VEID-R110 cleavage fluorescence. 350,000 tested, 0.53% active. inhibition, % at 12.5 µM;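 active = mean inhibition across replicates at least about 35%, with every replicate also reaching that limit, limit read from the data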;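 note: 0% = median of neutral control wells and 100% = no fluorescence left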
# ARFGAP1 inh conf: ARFGAP1 inhibitor hit confirmation, biochemical, fluorescence polarization, triplicate; shares compounds with ARFGAP1 inh; 890 tested, 30% active; inhibition, % at 16.5 µM; ARFGAP1-stimulated ARF1 GTP hydrolysis, GDP tracer FP;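 active = average inhibition over triplicates above the hit cutoff set in the earlier primary screen, cut at about 25% in these data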;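 note: 0% = Arfgap1 plus ARF1-GTP with DMSO and 100% = wells lacking Arfgap1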
# Target sequence (Q62848 whole entry, looked up): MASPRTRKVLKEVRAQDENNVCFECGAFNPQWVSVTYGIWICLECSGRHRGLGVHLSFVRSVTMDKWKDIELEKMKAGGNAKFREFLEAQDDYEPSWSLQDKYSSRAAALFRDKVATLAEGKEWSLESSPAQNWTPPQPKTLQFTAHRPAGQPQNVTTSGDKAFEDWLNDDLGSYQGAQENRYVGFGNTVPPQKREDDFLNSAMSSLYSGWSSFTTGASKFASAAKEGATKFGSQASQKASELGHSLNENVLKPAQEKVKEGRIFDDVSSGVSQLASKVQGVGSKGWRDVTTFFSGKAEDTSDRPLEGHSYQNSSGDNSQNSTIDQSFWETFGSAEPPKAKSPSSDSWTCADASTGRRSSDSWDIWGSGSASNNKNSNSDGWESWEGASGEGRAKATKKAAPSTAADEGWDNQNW
# Active calls of the source: *; · = no result given; ! = not active in a repeat. Hits are enriched below; roughly 1.3% of the tested compounds scored in any of these assays.
SMILES,ASAP1 inh,ARFGAP1 inh,TDP2 inh,LEDGF integ inh,CASP6 VEID inh,ARFGAP1 inh conf
O=C(O)CCCCCNC(=O)c1ccccc1,0,-1,12,-1,·,·
CCCNC(=O)N(C)C[C@@H]1Oc2ncc(C#CC(C)C)cc2C(=O)N([C@@H](C)CO)C[C@H]1C,·,·,·,·,-3,·
CCOC(=O)N1CCN(C(=O)Cn2nc(C)n3nc(-c4ccc(CC)cc4)cc3c2=O)CC1,0,12,-14,-5,2,·
Cc1ccc(-n2nc3ccc(NC(=O)C(C)C)cc3n2)cc1,1,-1,8,0,-2,·
CCC(=O)N/N=C/c1ccc(-c2ccc([N+](=O)[O-])cc2)o1,22,11,7,1,1,·
CC1=CC(=O)c2ccccc2C1=O,1,26*!,-11,0,4,-1
CCCCn1c(NC(=O)CC)c(C#N)c2nc3ccccc3nc21,-8,0,-3,-6,·,·
O=C(Cc1cccs1)Nc1cccc(-c2nc3cc4ccccc4cc3[nH]2)c1,16,25*,-11,2,-1,25*
Cc1nc2ccc(NC(=O)c3ccc(Cl)c(NC(=O)c4cccs4)c3)cc2s1,19,26*,-12,-2,·,14
CCC(C)C(=O)Nc1cc(OC)c(OC)cc1C(=O)O (stereo unspecified),-4,28*,-1,2,·,7
CCOc1ccc2nc(-c3ccccc3)[nH]c2c1,3,19,-5,1,·,·
COc1ccc(NC(=O)c2cc(-c3cc(Cl)ccc3C)n[nH]2)cc1OC,16,15,-7,-1,-1,·
O=C(CSc1nnc2ccccn12)NC(=O)c1ccccc1,-8,3,3,0,1,·
Cn1ccc2c(N3c4ccccc4CCc4ccccc43)cc3c(c21)C1CCC3C1 (stereo unspecified),1,4,0,1,9,·
COc1ccc(CCn2c(SCC(=O)Nc3cc(C)on3)nc3ccsc3c2=O)cc1OC,13,37*,-8,1,·,35*
CCSc1nnc(Cc2cc(=O)[nH]c(=O)[nH]2)n1-c1ccc(Cl)cc1,1,30*,-9,2,0,-9
COC(=O)CCC(=O)OC1(C)C(=O)C=C2C=C3CCCN3C=C2C1=O (stereo unspecified),-8,4,8,8,·,·
Cc1cccc(NC(=S)N(Cc2ccco2)C(C)c2cccs2)c1 (stereo unspecified),-6,-2,17,6,1,·
COc1ccc(-n2c(=O)c3c4c(sc3n3cnnc23)CC(C)CC4)cc1 (stereo unspecified),16,27*,2,0,·,62*
COc1ccc(-c2cc3cc(OC)c(OC)cc3cn2)cc1,16,29*,-11,-2,2,31*
Cc1ccc(-n2c(=O)cc(N3CCC(C)CC3)[nH]c2=O)cc1,12,26*,0,3,·,3
Cc1ccc(-c2csc(NC(=O)c3ccccc3Cl)c2C(=O)O)cc1,-8,-6,6,0,-2,·
COc1ccc(C)cc1S(=O)(=O)N1c2ccc(C)cc2C2CN(C)CCC21 (stereo unspecified),-14,-4,1,2,-5,·
COc1cc2c3c(c1OC)C1(C=CC(=O)C=C1)CC3N(C(C)=O)CC2 (stereo unspecified),-16,29*,-3,0,2,8
Cc1ccc(/C=N/N(Cc2ccccc2)c2ccccc2)o1,0,33*,12,-2,4,2
SMILES,ASAP1 inh,ARFGAP1 inh,TDP2 inh,LEDGF integ inh,CASP6 VEID inh,ARFGAP1 inh conf
CC(=O)N1CCN(S(=O)(=O)c2ccc(C)cc2)C1C (stereo unspecified),9,30*,-6,-3,2,2
Cc1ccc(S(=O)(=O)/N=C2\C=C(NS(=O)(=O)c3ccccc3)C(=O)c3ccccc32)c(C)c1,-8,-4,3,2,9,·
O=C(CCSCc1ccccc1Cl)NC1CCCC1,9,1,1,-2,·,·
CCC(C(=O)NCc1ccccc1)n1c(C2CCN(C(C)=O)CC2)nc2ccccc21 (stereo unspecified),-7,7,3,-3,1,·
CC1C(=O)N2CCCc3cc(NC(=O)C(=O)NCc4cccnc4)cc1c32 (stereo unspecified),-6,27*,-5,0,1,-3
CCC[C@@H]1CCCO[C@@](C(=O)NCCN2CCOCC2)(C(F)(F)F)C1,6,31*,-7,-2,0,-5
CCOC(=O)c1ccc(-c2ccc3c(=O)c4ccccc4n(C)c3c2)cc1F,-12,26*,-3,5,5,8
COc1ccc(/C=C(\C#N)C(=O)NCCc2ccccc2)cc1OCc1ccccc1,8,9,3,1,5,·
CCc1cc(C(=O)NNC(=O)CCl)sc1C,-2,25*,-10,-4,4,-5
CO/N=C/c1cccn1-c1nccc(OC)c1C#N,-1,31*,-1,1,0,4
COc1ccc(C2C(O)C(c3c[nH]c4ccccc34)=NN2C(=O)CCl)cc1 (stereo unspecified),16,26*,-2,-1,31,9
CC(=O)Cc1cc(=O)c2c(C)cc(O)c(C3OC(CO)C(O)C(O)C3O)c2o1 (stereo unspecified),-1,-2,-8,-2,0,·
CCN1CCCC1CNC(=O)c1ccc2c(c1)NC(=O)/C(=C\c1ccc(OC)c(OC)c1)S2 (stereo unspecified),24,39*,-16,-5,-68,83*
CC1(C(=O)Nc2cccc(C(F)(F)F)c2)Cc2c(-c3cccc(C(F)(F)F)c3)ccnc2O1 (stereo unspecified),4,34*,-2,-1,-1,11

# Screening data from PubChem BioAssay.
